Data set [1] deals with T1, rat UT-B (Rattus norvegicus, UniProt P97689).
T1 sequence (P97689 1-384): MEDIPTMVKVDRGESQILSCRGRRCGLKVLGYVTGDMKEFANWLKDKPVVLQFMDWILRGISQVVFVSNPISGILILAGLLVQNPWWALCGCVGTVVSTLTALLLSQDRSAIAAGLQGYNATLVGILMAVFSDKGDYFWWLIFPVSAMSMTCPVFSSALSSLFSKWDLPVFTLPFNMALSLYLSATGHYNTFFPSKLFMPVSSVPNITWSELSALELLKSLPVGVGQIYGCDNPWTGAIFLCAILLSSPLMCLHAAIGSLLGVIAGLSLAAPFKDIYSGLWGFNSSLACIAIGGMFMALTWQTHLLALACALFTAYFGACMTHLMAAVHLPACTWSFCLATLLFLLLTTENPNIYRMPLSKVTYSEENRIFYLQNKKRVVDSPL
Description: UT-B inhibition, erythrocyte lysis assay. It counts as cell-based. To be noted: for IC50: 15 min incubation.

Data set [2] is described as follows: Water solubility. The format is physicochemical.
For data set [3], the target named is T2, rat UT-A1 (Rattus norvegicus, UniProt Q62668).
T2 sequence (Q62668 1-929): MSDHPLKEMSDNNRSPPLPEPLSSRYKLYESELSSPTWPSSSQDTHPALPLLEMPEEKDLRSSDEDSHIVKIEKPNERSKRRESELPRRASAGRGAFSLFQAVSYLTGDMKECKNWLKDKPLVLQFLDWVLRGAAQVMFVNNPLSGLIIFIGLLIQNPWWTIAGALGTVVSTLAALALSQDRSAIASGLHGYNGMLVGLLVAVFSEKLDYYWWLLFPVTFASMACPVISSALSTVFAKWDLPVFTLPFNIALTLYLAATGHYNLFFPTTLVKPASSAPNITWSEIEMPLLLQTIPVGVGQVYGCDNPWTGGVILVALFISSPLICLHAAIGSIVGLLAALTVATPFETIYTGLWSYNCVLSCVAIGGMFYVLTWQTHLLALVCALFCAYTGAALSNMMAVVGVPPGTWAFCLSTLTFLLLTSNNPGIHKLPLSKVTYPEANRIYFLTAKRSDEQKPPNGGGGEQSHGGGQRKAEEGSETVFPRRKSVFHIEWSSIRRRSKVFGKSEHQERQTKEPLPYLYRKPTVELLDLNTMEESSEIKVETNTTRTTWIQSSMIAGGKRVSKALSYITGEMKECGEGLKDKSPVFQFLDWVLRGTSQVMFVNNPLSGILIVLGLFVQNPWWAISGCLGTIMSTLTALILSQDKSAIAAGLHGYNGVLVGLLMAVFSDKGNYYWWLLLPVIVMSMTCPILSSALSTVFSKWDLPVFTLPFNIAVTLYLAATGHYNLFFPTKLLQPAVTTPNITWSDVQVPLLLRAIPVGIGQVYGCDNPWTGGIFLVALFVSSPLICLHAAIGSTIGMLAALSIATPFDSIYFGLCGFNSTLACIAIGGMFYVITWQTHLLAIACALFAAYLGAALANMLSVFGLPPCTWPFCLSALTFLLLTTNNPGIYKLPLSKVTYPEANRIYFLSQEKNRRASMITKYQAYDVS
To be noted: read-out: UT-A1 IC50; earlier finding; cited from earlier work.

In data set [4] the target is T1, rat UT-B. To be noted: read-out: UT-B IC50; earlier finding; cited from earlier work.
For data set [5], the system named is rats. To be noted: listed as DMTU; cited from earlier work.
In data set [6] the target is T2, rat UT-A1. Description: UT-A1 inhibition assay. It counts as cell-based. To be noted: for IC50: UT-A1 IC50, MDCK cells expressing rat UT-A1, YFP and AQP1, 20 min incubation; for Selectivity for UT-A1 vs. UT-B inhibition: comparison of IC50 values for UT-A1 and UT-B.
Data set [7] has as its target T2, rat UT-A1. Description: Functional studies of UT-A1 inhibition. The format is cell-based. The method in brief:
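MDCK cells stably co-expressing rat UT-A1, YFP-H148Q/V163S and human AQP1 were plated 24 h before assay. Reversibility: 15 min with 0.2 mM test compound, two PBS washes, then assay. Kinetics: 0.2 mM added at varied times before assay. Urea dependence: concentration-response at 80–1,600 mM urea gradients. Read-out was YFP fluorescence 7 s after urea addition, normalised to negative and positive controls.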

Data set [8] relates to MDCK cells. Description: Cytotoxicity to MDCK cells. The format is cell-based, canine. To be noted: at solubility limit.
[9] abbreviates: read-out: UT-B IC50, rat erythrocyte lysis assay.
Where [10] appears, read: UT-B IC50, rat erythrocyte lysis assay.

In brackets after ≈: the same amount, converted by molar mass. Several values for one entry are separate records, joined by “and”; a condition that tells them apart may be missing. Equal entries are not always repeated. Where two headings read alike, the source gives them in different places.

What is called IC50 is the concentration that inhibits the measured activity by half. As usually defined, the solubility is the concentration that dissolves in the medium under given conditions. A higher solubility goes with much dissolved substance.

For `CNC(=S)NC` [Compound 1, N, N′-dimethylthiourea], the half-maximal inhibitory concentration (IC50) in data set [1] (setting [9]) is 3.9 ± 0.6 mM; in data set [3], 2 to 3 mM; in data set [4], 2 to 3 mM. The Water solubility in data set [2] is 7900 mM. In addition, the Solubility in saline in data set [2] (saline) was greater than 50 mg/mL. In addition, the Diuretic action entry in data set [5] was “reduce urinary osmolality in rats and produce a salt-sparing diuresis”.

With `NC(N)=S` [Compound 2], in data set [6], the “UT-A1 inhibition activity (in words)” value was “significant loss of UT-A1 and UT-B inhibition activity”. For the same molecule, in data set [1], the “UT-B inhibition activity (in words)” value was “significant loss of UT-A1 and UT-B inhibition activity”. For the same molecule, the IC50 in data set [1] (setting [9]) was greater than 25 mM.

For `CNC(=O)NC` [Compound 3, dimethylurea], the “UT-A1 inhibition activity (in words)” value in data set [6] is on record as “loss of activity”. Further, in data set [1], the “UT-B inhibition activity (in words)” value is reported as “loss of activity”. The IC50 in data set [1] (setting [9]) was found to be 14 ± 2 mM.

`CN(C)C(=S)N(C)C` [Compound 5, Tetramethylthiourea]: in data set [6], the “UT-A1 inhibition activity (in words)” value is “inactive” and the IC50 was greater than 25 mM. The “UT-B inhibition activity (in words)” value in data set [1] was “inactive”. In data set [1] (setting [10]), this molecule gave an IC50 greater than 25 mM.

In the case of `NC(=S)Nc1ccccc1` [Compound 9, phenylthiourea], in data set [6], the “UT-A1 inhibition activity (in words)” value was “potencies comparable to DMTU” and the half-inhibitory concentration (IC50) is 8.8 ± 0.3 mM. Further, the “UT-B inhibition activity (in words)” value in data set [1] is “potencies comparable to DMTU”. The molecule also yielded an IC50 in data set [1] (setting [10]) of 14 ± 1 mM.

As to `NC(=S)Nc1ccc([N+](=O)[O-])cc1` [Compound 18, 4-nitrophenylthiourea], in data set [6], half-maximal inhibition (IC50) required 1.3 ± 0.3 mM and the “Selectivity for UT-A1 vs. UT-B inhibition” value is recorded as “UT-A1 selective”. This molecule also returned an IC50 in data set [1] (setting [10]) of 10 ± 1 mM.

On to `NC(=S)Nc1ccc(Cl)c(Cl)c1` [Compound 21, 3,4-dichlorophenylthiourea], for which the IC50 in data set [6] came to 1.5 ± 0.4 mM; in data set [1] (setting [10]), 0.4 ± 0.1 mM.

As to `NC(=S)c1ccncc1` [Compound 26, thioisonicotinamide], the “Selectivity for UT-A1 vs. UT-B inhibition” value in data set [6] was “selective for UT-B over UT-A1”. In data set [1] (setting [9]), the IC50 came to 2.8 ± 0.5 mM.

Regarding `NC(=S)c1cccnc1` [Compound 27, thionicotinamide], the IC50 is greater than 25 mM in data set [6] and 10 ± 2 mM in data set [1] (setting [10]).

Turning to `NC(=S)Nc1cccc([N+](=O)[O-])c1` [Compound 32, 3-nitrophenylthiourea], in data set [6], the “IC50 improvement relative to 18” value was roughly 6 fold; the IC50 was ~0.2 mM and 0.2 mM; the “Selectivity for UT-A1 vs. UT-B inhibition” value is reported as “non-selective”. Further, in data set [1] (setting [10]), the concentration for half-maximal inhibition (IC50) was ~0.2 mM and 0.2 mM. In data set [7] (0.2 mM added at different times prior to assay), the “Kinetics of UT-A1 inhibition” value is “very rapid”. Further, in data set [7] (0.2 mM, 15 min incubation, washed twice), the “Reversibility of UT-A1 inhibition” value is on record as “fully reversible”. For the same molecule, the “Inhibition mechanism from urea concentration-dependence of IC50” value in data set [7] (urea gradients 80 to 1,600 mM) is recorded as “competitive inhibition mechanism”. This molecule returned a solubility in data set [2] (water) of 0.64 mM (≈ 126 µg/mL). Moreover, the “Cytotoxicity to MDCK cells” value in data set [8] is “no cytotoxicity”.

`NC(=S)c1ccncc1` [thioisonicotinamide]: the “Selectivity for UT-A1 vs. UT-B inhibition” value in data set [6] is “UT-B selective”. Also, the half-inhibitory concentration (IC50) in data set [1] (setting [9]) came to 2.8 mM.

cyclohexylthiourea [Compound 12]: in data set [6], the “UT-A1 inhibition activity (in words)” value is reported as “potencies comparable to DMTU”. For the same molecule, in data set [1], the “UT-B inhibition activity (in words)” value is reported as “potencies comparable to DMTU”. In addition, the concentration for half-maximal inhibition (IC50) in data set [1] (setting [9]) was 5.2 ± 0.6 mM.

The values above are taken from publication PMC4364388 (Biochimica et biophysica acta, 2015).
